MrgX1 PAM: allosterically activates human MrgX1 receptor signaling. Q96LB2. MrgX1-HEK293, Fluo-4 calcium flux, FDSS; stronger effect = higher value. B-score at 10 µM. 310,000 tested, 0.63% active. AID 588675;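 active = plate-corrected calcium response at least 3 library SD above typical, normal starting fluorescence, not activating the receptor alone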;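 note: compound read alongside a low EC10 to EC30 dose of BAM8-22 agonist; peak minus trough fluorescence over baseline measured at the second addition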
Target sequence (Q96LB2 whole entry, looked up): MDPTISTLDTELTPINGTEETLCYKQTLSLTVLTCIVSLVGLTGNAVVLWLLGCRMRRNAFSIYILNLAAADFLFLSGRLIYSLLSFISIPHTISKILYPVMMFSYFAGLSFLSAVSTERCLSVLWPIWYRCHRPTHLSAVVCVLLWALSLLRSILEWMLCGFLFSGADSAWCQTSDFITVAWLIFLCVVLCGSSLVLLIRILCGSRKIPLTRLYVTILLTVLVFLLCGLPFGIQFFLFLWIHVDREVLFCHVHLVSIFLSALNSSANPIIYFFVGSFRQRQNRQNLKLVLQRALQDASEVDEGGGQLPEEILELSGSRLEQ
MrgX1 agonist: activates human MrgX1 receptor signaling | MrgX1-HEK293 cells, Fluo-4 calcium fluorescence, agonist mode; stronger effect = higher value | B-score at 10 µM | 310,000 tested, 0.44% active | AID 588627 | Q96LB2;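 active = calcium response B-score plate-corrected fluorescence ratio at least 3 library SD, with starting fluorescence B-score inside 5 SD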
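Assay system: stable human MrgX1 HEK293 cell line. Quantity: 15,000 cells per well. Schedule: cells plated overnight, dye loaded 0.5 h 37 °C, 0.5 h room temperature. Detection: Fluo-4 NW calcium-flux fluorescence, kinetic read. Read-out basis: peak-minus-minimum fluorescence over baseline, converted to B scores. Control set: positive and negative control wells on each plate.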
MrgX1 antag: blocks BAM8-22 activation of human MrgX1 receptor | Q96LB2 | MRGX1-HEK293 calcium flux, Fluo-4, BAM8-22 antagonism; stronger effect = lower value | B-score at 10 µM | 310,000 tested, 1.3% active | AID 588676;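 active = calcium-response B-score plate-corrected more than 3 library SD below zero, starting fluorescence within 5 deviations, no agonist response on first addition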;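 note: peak minus trough fluorescence over baseline after final BAM8-22 challenge near maximal dose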
RGS4 inh: inhibitors of human RGS4 | P49798 | HEK293 M3R/RGS4 inducible, Fluo-4 calcium flux; stronger effect = higher value; triggered by carbachol at its EC20 | B-score at 10 µM | 310,000 tested, 0.45% active;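 active = B-score, a plate-corrected calcium signal, over three deviations above library mean, with baseline fluorescence within five deviations of library mean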;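 note: RGS4 expression induced by doxycycline in cells with stable M3 receptor; B-score is computed from the integrated fluorescence ratio over baseline after carbachol; higher B-score means a larger calcium signal and so more RGS4 inhibition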
Target sequence (P49798 whole entry, looked up): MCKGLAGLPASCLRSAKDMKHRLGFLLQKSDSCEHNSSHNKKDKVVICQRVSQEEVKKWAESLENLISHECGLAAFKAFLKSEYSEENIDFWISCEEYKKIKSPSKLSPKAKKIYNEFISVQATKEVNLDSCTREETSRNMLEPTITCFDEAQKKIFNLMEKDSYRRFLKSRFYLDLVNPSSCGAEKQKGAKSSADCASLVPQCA
RGS4 pot: RGS4 potentiation or activation; AID 463111; HEK293 M3R/inducible RGS4, carbachol calcium flux Fluo4; stronger effect = lower value; 310,000 tested, 0.92% active; B-score at 10 µM;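 active = B-score of the integrated calcium signal more than 4 SD below the library mean, with starting fluorescence not abnormally high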;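 note: negative B-score means reduced calcium response which marks RGS4 activation or potentiation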
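test system = HEK293 cells with stable M3R and inducible RGS4 | schedule = recording 10 s baseline at 1 Hz, 100 s post-agonist | technique = Fluo4-AM (2 µM) calcium-flux fluorescence, kinetic read | measure = Agonist-evoked peak-minus-minimum fluorescence over baseline, integrated ratio, B score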
MrgX1 antag conf: reconfirmed antagonist of human MrgX1 receptor signaling; remaining BAM8-22 calcium response % of control (stronger effect = lower value), % at 10 µM; MrgX1-HEK293, BAM8-22 calcium flux, Fluo-4; stronger effect = lower value; 2,300 tested, 19% active; AID 602420; shares compounds with MrgX1 antag;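 active = remaining agonist calcium response no higher than 100% minus 3 SD of agonist-only control wells, with starting fluorescence near control levels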;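 note: agonist BAM8-22 given at a near maximal EC90 to ECmax level; peak minus minimum fluorescence divided by baseline after agonist addition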
HEK293 Ca flux: MrgX1 antagonist counter-screen hit in parental HEK293 cells | shares compounds with MrgX1 antag | Fluo-4 calcium fluorescence, FDSS | fluorescence ratio F(max-min)/F0 at 10 µM | 4,000 tested, 2% active;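 active = duplicate-averaged calcium fluorescence ratio at least three times the standard deviation of buffer wells, a nonspecific response in parental cells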
HEK293 Ca counter: activity in parental HEK293 cells without MrgX1; shares compounds with MrgX1 antag; parental HEK293 calcium flux, Fluo-4 fluorescence ratio; stronger effect = higher value; fluorescence ratio F(max-min)/F0 at 10 µM; 4,000 tested, 0.4% active; AID 624114;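 active = calcium fluorescence ratio, averaged over duplicates, at least 3 SD of the buffer-well ratio, meaning a nonspecific response in receptor-free cells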;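 note: untransfected parental HEK293 lacking MrgX1 used as counterscreen for MrgX1 allosteric activators; fluorescence change taken during the second addition on a kinetic imager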
HEK293 Ca cntr2: counter-screen for MrgX1 activators: effect in parental HEK293 cells. AID 624115. fluorescence ratio F(max-min)/F0 at 10 µM. Fluo-4 calcium fluorescence (FDSS); stronger effect = higher value. 4,000 tested, 8.7% active. shares compounds with MrgX1 antag;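 active = calcium fluorescence ratio at least three times the spread of buffer wells, meaning a non-specific response in parental cells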
* marks the source's active call; other numbers are inactive results; i = inactive; nt = no result given. The list is not random: actives were taken first. Their share in the collection is about 3.5%.

SMILES	MrgX1 PAM	MrgX1 agonist	MrgX1 antag	RGS4 inh	RGS4 pot	MrgX1 antag conf	HEK293 Ca flux	HEK293 Ca counter	HEK293 Ca cntr2
O=C(CSc1ccc(Br)cc1)Nc1ccccc1N1CCOCC1	i	i	i	i	i	nt	nt	nt	nt
O=C(COc1cc(Cl)ccc1Cl)Nc1nnc(C2CC2)s1	i	i	-4.6*	i	i	i	i	i	i
O=C(COC(=O)Cc1ccc(Cl)cc1)Nc1ccc(OC(F)F)cc1	i	i	i	i	i	nt	nt	nt	nt
c1ccc(CCCN2CCOCC2)cc1	i	i	i	i	i	nt	nt	nt	nt
CNc1nc(C)c([N+](=O)[O-])c(Nc2ccc(OC)cc2)n1	i	i	i	i	i	nt	nt	nt	nt
C#CCOc1c(/C=C\c2nc(O)c([N+](=O)[O-])c(=O)[nH]2)cc(Br)cc1OC	i	i	i	i	i	nt	nt	nt	nt
CC(C)c1ccc(NC2CCCN(C(=O)c3cnsn3)C2)cc1 (stereo not drawn)	i	i	-6.8*	i	i	i	i	i	i
COC(=O)c1ccc(C(=O)N(C)C2CCCN(Cc3ccccc3F)C2)cc1 (stereo not drawn)	i	i	i	i	i	nt	nt	nt	nt
Cc1ccnc(NC(=O)CNC(=O)c2ccccc2Br)c1	i	i	i	i	i	nt	nt	nt	nt
O=C(CSc1n[nH]c(=O)n1-c1ccccc1)N1CCOCC1	i	i	i	i	i	nt	nt	nt	nt
Cc1ccc(Nc2nc(NCCO)c3ccccc3n2)cc1C	i	i	-6.1*	i	i	78%*	i	i	i
COc1ccc(CN2C(=NC(=O)C3CCCO3)SC3CS(=O)(=O)CC32)cc1 (stereo not drawn)	i	i	i	i	i	nt	nt	nt	nt
Cc1ccc(CNC(=O)c2nnn(CC(=O)Nc3cccc(C)c3C)c2N)cc1	i	i	i	i	i	nt	nt	nt	nt
CN1CCN(C(=O)c2cnn(-c3ccccc3)c2NC(=O)c2cccs2)CC1	i	i	-5.9*	i	i	i	i	i	i
CCCSCC(=O)Nc1ncc2c(n1)-c1ccccc1CC2	i	i	-4.7*	i	i	75%*	i	i	i
CCOc1ccc(OCCN2C(=O)NC3(CCCc4ccccc43)C2=O)cc1 (stereo not drawn)	i	i	-5.5*	i	i	i	i	i	i
Cc1ccc(C)c(-n2c(SCC(=O)Nc3nonc3C)nnc2-c2ccoc2C)c1	i	i	-5.4*	i	i	83%*	i	i	i
CC(C)N(CC#CCC1(O)c2ccccc2-c2ccccc21)CCO	i	i	-6*	i	i	i	i	i	i
COc1ccc(Cn2c(C)ccc2C)cc1	i	i	-6.3*	i	i	i	i	i	i
C=CCN1C(=O)c2ccccc2Sc2ccc(C(=O)NCC(OC)OC)cc21	i	i	i	i	i	nt	nt	nt	nt
CCc1ccc(N2CC(C(=O)Nc3nccs3)CC2=O)cc1 (stereo not drawn)	i	i	-5*	i	i	i	i	i	i
C[C@]12CCC[C@H](O1)c1c(cc3c(c1O)C(=O)c1c(O)cc(O)cc1C3=O)O2	i	i	-7.6*	i	i	i	0.64*	i	i
C=CCOc1c(Br)cc(/C=N/NC(N)=O)cc1OC	i	i	i	i	i	nt	nt	nt	nt
CCN(CC(=O)Nc1ccc(NC(C)=O)cc1)C(=O)/C=C/c1ccc([N+](=O)[O-])cc1	i	i	i	i	i	nt	nt	nt	nt
CC(=O)c1cccc(NC(=O)Nc2ccc3c(c2)N(C)C(=O)CS3)c1	i	i	-9*	i	i	3.0%*	i	i	i
SMILES	MrgX1 PAM	MrgX1 agonist	MrgX1 antag	RGS4 inh	RGS4 pot	MrgX1 antag conf	HEK293 Ca flux	HEK293 Ca counter	HEK293 Ca cntr2
C/C(=N\NC(=O)c1nnn(-c2nonc2N)c1CN(C)c1ccccc1)c1cccnc1	i	i	i	i	i	nt	nt	nt	nt
CCCNC(=O)C(NS(=O)(=O)c1cccc2nsnc12)c1ccccc1 (stereo not drawn)	i	i	-6.9*	i	i	i	i	i	i
CC(C)(C)c1[nH]nc2c1C(c1cccnc1)C(C#N)=C(N)O2 (stereo not drawn)	i	i	i	i	i	nt	nt	nt	nt
COc1ccc(Nc2cc3n(c(=O)n2)CCc2cc(OC)c(OC)cc2-3)c(C)c1	i	i	-6.3*	i	i	i	i	i	i
COc1cc(NC(=S)N2CCCCC2C)c(OC)cc1Cl (stereo not drawn)	i	i	-6.5*	i	i	i	i	i	i
CCCn1c(N)c(C(=O)CSc2n[nH]c(-c3ccc(C)cc3)n2)c(=O)[nH]c1=O	i	i	i	i	i	nt	nt	nt	nt
O=C(O)CCCC(=O)Nc1ccccc1C(=O)O	i	i	-6.4*	i	i	i	i	i	i
CCc1ccc([C@@H]2CC=C(C(=O)O)[C@H](c3ccc(Cl)cc3)N2S(=O)(=O)c2ccc(C)cc2)cc1	i	i	i	nt	nt	nt	nt	nt	nt
O=C(/C=C/c1ccco1)NC(=S)Nc1nc(-c2ccc(Cl)cc2)cs1	i	i	i	i	i	nt	nt	nt	nt
COc1ccccc1N(CC(=O)N/N=C/c1ccc(C(=O)O)cc1)S(=O)(=O)c1ccc(C)cc1	i	i	i	i	i	nt	nt	nt	nt
CC(C)CC(c1nnnn1CC1CCCO1)N1CCN(Cc2ccc3c(c2)OCO3)CC1 (stereo not drawn)	i	i	-5*	i	i	i	i	i	i
COc1ccc2oc(C(=O)OCC(=O)Nc3ccc(N4CCOCC4)cc3)c(C)c2c1	i	i	-8.5*	i	i	i	i	i	i
COc1ccccc1OCc1cc(C(=O)N(C)CCC2CCCCO2)no1 (stereo not drawn)	i	i	i	i	i	nt	nt	nt	nt

Compound activity as filed in PubChem BioAssay.
